Published values of several laboratories.
Target: Serine/threonine-protein kinase BRSK1 (BRSK1, Homo sapiens, UniProt Q8TDC3)
Residues used in one study (Q8TDC3 1-778): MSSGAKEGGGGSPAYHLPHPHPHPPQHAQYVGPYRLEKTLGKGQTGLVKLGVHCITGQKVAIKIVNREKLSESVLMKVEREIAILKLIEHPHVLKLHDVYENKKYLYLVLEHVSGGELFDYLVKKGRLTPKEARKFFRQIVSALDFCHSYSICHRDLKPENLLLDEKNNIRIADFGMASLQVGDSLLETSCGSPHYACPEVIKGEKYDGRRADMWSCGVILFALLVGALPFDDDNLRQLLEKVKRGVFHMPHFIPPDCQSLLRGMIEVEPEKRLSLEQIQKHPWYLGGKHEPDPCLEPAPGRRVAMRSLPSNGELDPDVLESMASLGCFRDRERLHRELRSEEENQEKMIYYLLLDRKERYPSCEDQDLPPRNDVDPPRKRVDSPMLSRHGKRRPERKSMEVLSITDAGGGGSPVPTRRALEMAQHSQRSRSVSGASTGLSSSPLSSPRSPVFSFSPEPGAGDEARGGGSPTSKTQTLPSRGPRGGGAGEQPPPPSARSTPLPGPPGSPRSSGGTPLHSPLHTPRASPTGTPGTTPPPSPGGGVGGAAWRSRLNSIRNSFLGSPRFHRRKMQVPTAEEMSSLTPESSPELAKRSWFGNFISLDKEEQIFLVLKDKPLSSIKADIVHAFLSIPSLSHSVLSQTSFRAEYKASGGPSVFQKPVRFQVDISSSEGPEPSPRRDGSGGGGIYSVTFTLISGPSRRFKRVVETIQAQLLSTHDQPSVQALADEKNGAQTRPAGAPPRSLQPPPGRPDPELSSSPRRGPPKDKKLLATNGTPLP

`C[C@H](c1ccnc(Nc2nc3ccc(-c4cc(N(C)C)ncn4)cc3[nH]2)c1)N1CCN(C(=O)CC(F)(F)F)CC1` has a remaining binding of 100% (cell-free assay, competition with immobilised ligand; 0.1 µM).
With `N[C@@H]1CCN(c2nccc(-c3cnn4ncccc34)n2)C1` the remaining binding was 100% (binding; 1 µM).
`NS(=O)(=O)c1cc(NC(=O)Cc2ccccc2)ccc1Oc1cccc(Cl)c1` has a remaining binding of 91% (cell-free assay, competition with immobilised ligand; 1 µM).
`Cc1sc(C(=O)NC2COC2)cc1-n1cc(NC(=O)Nc2c(F)cccc2Cl)cn1` has a remaining activity of 87.8% (enzyme activity, inhibitor; 10 µM).
For `N#CCCc1ccc2c(c1)-c1[nH]c3ccc([N+](=O)[O-])cc3c1CC(=O)N2`, the remaining signal was 46.8% (cell-free assay; 0.5 µM).
`CCN(CC)CCNC(=O)c1c(C)[nH]c(/C=C2\C(=O)Nc3ccc(F)cc32)c1C` gave an inhibition of 27% (enzyme activity, inhibitor; 0.3 µM).
With `Nc1ncnc2occ(-c3ccc(NC(=O)Nc4cc(C(F)(F)F)ccc4F)cc3)c12` the remaining signal was 8.4% (cell-free assay, inhibitor; 20 µM).
`Cc1cc(NC(=O)c2cccc3cc(-c4cccc5[nH]nc(N)c45)ccc23)ccc1F` has an activity vs control of 123% (enzyme activity, inhibitor; 0.1 µM).
With `CC(=O)N1CCC(c2ccc(C(=O)NC(=N)N)cc2C(F)(F)F)CC1` the remaining binding was 87% (cell-free assay, competition with immobilised ligand; 1 µM).
With `Cc1ccc(Nc2nccc(N(C)c3ccc4c(C)n(C)nc4c3)n2)cc1S(N)(=O)=O` the inhibition was 36% (enzyme activity, inhibitor; 10 µM).
With `CNC(=O)c1ccc(Nc2ncc(C(F)(F)F)c(NCc3nccnc3N(C)S(C)(=O)=O)n2)cc1` the remaining binding was 100% (cell-free assay, competition with immobilised ligand; 0.1 µM).
`Oc1cccc(-c2nc(N3CCOCC3)c3oc4ncccc4c3n2)c1` has a remaining activity of 109% (enzyme activity, inhibitor; 10 µM).
The inhibition of `CNc1cccc2cc(C(=O)Nc3ccc(C(=O)O)cc3)c(=O)[nH]c12` is reported as 2.7% (enzyme activity, inhibitor; 10 µM).
`COc1cc(Nc2cnc(C#N)c(O[C@H](C)CN(C)C)n2)ncc1-c1cnn(C)c1` gave a remaining activity of 53% (enzyme activity, inhibitor, radiometric; 10 µM).
For `CC/C(=N\NC(=O)NCc1cccc(O)c1)c1ccc(O)c(C)c1O`, the inhibition was 1.7% (enzyme activity, inhibitor; 0.1 µM).
For `CC(C)(O)[C@H]1CC[C@H](Nc2ccc3ncc(-c4cccc(C(F)(F)F)c4)n3n2)CC1`, the remaining activity was 98.1% (enzyme activity, inhibitor; 1 µM).
`O=C(Nc1cnn(-c2csc(C(=O)NC3COC3)c2)c1)Nc1ccccc1Cl` gave a remaining activity of 85.5% (enzyme activity, inhibitor; 5 µM).
For `CN1CC(Oc2cnc(C#N)cc2-c2ccn3nc(NC(=O)C4CC4)cc3c2)C1`, the inhibition was 6% (enzyme activity, inhibitor; 1 µM).
With `CN([C@@H]1CCc2c(CC(=O)O)c3ccccc3n2C1)S(=O)(=O)c1ccc(F)cc1` the remaining binding was 100% (cell-free assay, competition with immobilised ligand; 1 µM).
`CNC(=O)c1cc(Oc2ccc(NC(=O)Nc3ccc(Cl)c(C(F)(F)F)c3)cc2)ccn1` has an inhibition of 17% (enzyme activity, inhibitor; 0.3 µM).
`O=C(Nc1cccnn1)N1CCC(=Cc2cccc(Oc3ccc(C(F)(F)F)cn3)c2)CC1` gave a remaining binding of 73% (cell-free assay, competition with immobilised ligand; 1 µM).
`FC(F)(F)Oc1cccc(-c2cnc3ccc(-c4ccncc4)nn23)c1` gave an activity vs control of 103% (enzyme activity, inhibitor, radiometric; 1 µM).
`COc1cc2ncnc(Nc3ccc(Oc4ccccc4)c(C)c3C)c2cc1OC` gave an inhibition of 0% (enzyme activity, inhibitor; 1 µM).
`C[C@H](c1ccc(F)cc1)N(Cc1cccc(C(=O)O)c1)C(=O)c1cnc2ccccc2c1` gave a remaining binding of 100% (cell-free assay, competition with immobilised ligand; 1 µM).
`O=C1Nc2ccc(Cl)cc2C1=Cc1cc(Cl)c(O)c(Cl)c1` has a remaining signal of 81.3% (cell-free assay; 0.5 µM).
The remaining binding of `CC1=C(C#N)C(c2ccc3c(c2)c(NC(=O)c2ccccc2C)nn3C)C(C#N)=C(C)N1` is reported as 100% (cell-free assay, competition with immobilised ligand; 1 µM).
`CC(C)(C)c1nc2c(s1)c1nc(N)ncc1c1ccc(NS(=O)(=O)c3c(F)cccc3F)c(F)c12` gave a remaining activity of 102% (enzyme activity, inhibitor, radiometric; 1 µM).
